The values that follow come from ChEMBL document CHEMBL1128426, “Cyclic variations of 3-quinolinecarboxamides and effects on antiherpetic activity” (1995).

Each structure is given as a SMILES string. ≈ marks a conversion by molar mass, not a printed value. Calls of active or inactive are those of the source.

For experiment [1], the system named is Mus musculus. The experiment can be described thus: The maximum tolerated dose (MTD) was defined as the highest dose of compound that did not show any signs of toxicity in mice after po administration. It is filed as functional. An outline of the steps:
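Oral dosing in mice within the HSV-2 infection model. MTD is the highest dose showing no overt signs of toxicity.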

For experiment [2], the system named is Mus musculus. The experiment can be described thus: The compound was tested in vivo for the lowest dose(minimum effective dose) at which anti-herpetic activity was observed in terms of survival times of mice after po administration; no activity. It is filed as functional, organism-based.
Experiment [3] has as its system Vero. The experiment can be described thus: The compound was tested in vitro for the highest concentration (maximum tolerated level) that showed no cellular toxicity by visualization of stained cells. It is filed as functional, Chlorocebus sabaeus. An outline of the steps: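 Maximum tolerated level, run alongside the HSV-2 plaque assay in Vero cells: the highest concentration showing no cellular toxicity when the stained cells were inspected visually.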

Experiment [4] has as its system Vero. The experiment can be described thus: In vitro anti-herpetic activity against HSV-2 plaque formation in vero cells. It is filed as functional. Particulars: Chlorocebus sabaeus. An outline of the steps: (§1)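 HSV-2 plaque reduction in Vero cells. MIC is the lowest concentration that inhibited plaque formation by 50%. For active compounds, values are the mean of at least two experiments, SD under ±50%.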

The test system of experiment [5] is Mus musculus. Nature of the experiment: The compound was tested in vivo for the lowest dose(minimum effective dose) at which anti-herpetic activity was observed in terms of survival times of mice after po administration. Particulars: read-out: MED. It is filed as functional. An outline of the steps: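 HSV-2 infection model in mice, test agent given orally. MED is the lowest dose giving survival times statistically different from placebo, based on at least two experiments for active compounds.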

Experiment [6] deals with Vero. The experiment can be described thus: In vitro anti-herpetic activity against HSV-2 plaque formation in vero cells; no activity. The class given is functional, cell-based. As to conditions: Chlorocebus sabaeus. An outline of the steps: as §1
Experiment [7] relates to Mus musculus. Nature of the experiment: The compound was tested in vivo for the lowest dose(minimum effective dose) at which anti-herpetic activity (HSV-2) was observed in terms of survival times of mice after po administration; no activity. It is filed as functional, organism-based.

`CCn1c(C)c2c(=O)onc-2c2ccc(-c3ccncc3)cc21` had an MTD with Mus musculus [1] greater than 50 mg/kg. Further, in the experiment with Mus musculus [2], the MED result was “inactive”. The molecule also came in with an MTL with Vero [3] greater than 100 µg/mL. In the experiment with Vero [4], the MIC is 2.9 µg/mL (≈ 9.5 µM).

Take `CCn1cc(C(N)=O)c(=O)c2ccc(-c3ccncc3)cc21`: in the experiment with Mus musculus [1], the MTD came out at 50 mg/kg. Further, the minimal effective dose with Mus musculus [5] was determined as 50 mg/kg. In the experiment with Vero [3], this molecule displayed an MTL of 12.5 µg/mL. The MIC in the experiment with Vero [4] turned out to be 6.5 µg/mL (≈ 22.2 µM).

Molecule `NC(=O)c1cn(-c2ccc(F)cc2)c2cc(-c3ccncc3)ccc2c1=O` had an MTD in the experiment with Mus musculus [1] of 50 mg/kg. Moreover, the minimal effective dose in the experiment on Mus musculus [5] was 25 mg/kg. The molecule further returned an MTL in the experiment on Vero [3] of 6.25 µg/mL. In the experiment on Vero [4], this molecule yielded an MIC of 0.24 µg/mL (≈ 0.668 µM).

In the experiment on Mus musculus [1], `CCn1cc2c(=O)[nH]nc-2c2ccc(-c3ccncc3)cc21` displayed an MTD greater than 200 mg/kg. Also, the MED entry with Mus musculus [2] is “inactive”. In the experiment on Vero [3], the MTL stood at 50 µg/mL. Besides, the MIC with Vero [4] was found to be 27 µg/mL (≈ 93 µM).

Molecule `CCn1cc2c(=O)n(-c3ccccc3)nc-2c2ccc(-c3ccncc3)cc21` yielded an MTL in the experiment with Vero [3] greater than 100 µg/mL. Moreover, the MIC entry in the experiment with Vero [6] is “inactive”.

Regarding `CCn1c(C)c(C(N)=O)c(=O)c2ccc(-c3ccncc3)cc21`, in the experiment with Vero [3], the MTL came to 50 µg/mL. For the same molecule, the MIC entry in the experiment on Vero [6] was “inactive”.

Consider `CCn1cc2c(=O)n(C)nc-2c2ccc(-c3ccncc3)cc21`, for which the MTL in the experiment on Vero [3] came out at 3.1 µg/mL. Moreover, the MIC result in the experiment with Vero [6] is “inactive”.

The molecule `CCn1cc2c(O)cnc-2c2ccc(-c3ccncc3)cc21` displayed an MTL in the experiment with Vero [3] of 100 µg/mL. For the same molecule, in the experiment on Vero [6], the MIC entry is “inactive”.

In the experiment with Vero [3], `CCn1cc2c(=O)ncnc-2c2ccc(-c3ccncc3)cc21` had an MTL greater than 100 µg/mL. In addition, in the experiment on Vero [6], the MIC entry was “inactive”.

Regarding `Nc1nc2c(ncn2COCCO)c(=O)[nH]1` [ACYCLOVIR], the MTD in the experiment with Mus musculus [1] was greater than 200 mg/kg. Besides, the minimal effective dose with Mus musculus [5] amounted to 12 mg/kg. Besides, the MTL in the experiment on Vero [3] is greater than 200 µg/mL. The MIC with Vero [4] amounted to 1.3 µg/mL (≈ 5.77 µM).

Consider `CCn1cc2c(=O)onc-2c2ccc(-c3ccncc3)cc21`, for which the MTD in the experiment with Mus musculus [1] was greater than 400 mg/kg. Further, the MED entry with Mus musculus [7] was “inactive”. The molecule also had an MTL in the experiment on Vero [3] greater than 100 µg/mL. In the experiment on Vero [4], this molecule came in with an MIC of 6.3 µg/mL (≈ 21.6 µM).
